Test results published in ChEMBL document CHEMBL4024781, “Comprehensive Synthesis of Amino Acid-Derived Thiazole Peptidomimetic Analogues to Understand the Enigmatic Drug/Substrate-Binding Site of P-Glycoprotein” (J Med Chem, 2018).

How the values were obtained:
Cytochrome P450 3A4 = Cytochrome P450 3A4 (Homo sapiens, UniProt P08684); test: (§1) Inhibition of CYP3A4 (unknown origin) at 25 uM by fluorescence based-vivid CYP450 green screening kit based assay; type: ADME; conditions: 25 µM
[1] = molecular target: T1, ATP-dependent translocase ABCB1 (Homo sapiens, UniProt P08183); test: Inhibition of human P-gp transfected in HEK293 cells assessed as potentiation of paclitaxel-induced cytotoxicity by measuring fold reduction in paclitaxel IC50 at 10 uM pre-incubated for 1 hr before paclitaxel addition and measured after 72 hrs by MTT assay; type: cell-based; conditions: hek293, 72 h
T1 sequence (P08183 whole entry): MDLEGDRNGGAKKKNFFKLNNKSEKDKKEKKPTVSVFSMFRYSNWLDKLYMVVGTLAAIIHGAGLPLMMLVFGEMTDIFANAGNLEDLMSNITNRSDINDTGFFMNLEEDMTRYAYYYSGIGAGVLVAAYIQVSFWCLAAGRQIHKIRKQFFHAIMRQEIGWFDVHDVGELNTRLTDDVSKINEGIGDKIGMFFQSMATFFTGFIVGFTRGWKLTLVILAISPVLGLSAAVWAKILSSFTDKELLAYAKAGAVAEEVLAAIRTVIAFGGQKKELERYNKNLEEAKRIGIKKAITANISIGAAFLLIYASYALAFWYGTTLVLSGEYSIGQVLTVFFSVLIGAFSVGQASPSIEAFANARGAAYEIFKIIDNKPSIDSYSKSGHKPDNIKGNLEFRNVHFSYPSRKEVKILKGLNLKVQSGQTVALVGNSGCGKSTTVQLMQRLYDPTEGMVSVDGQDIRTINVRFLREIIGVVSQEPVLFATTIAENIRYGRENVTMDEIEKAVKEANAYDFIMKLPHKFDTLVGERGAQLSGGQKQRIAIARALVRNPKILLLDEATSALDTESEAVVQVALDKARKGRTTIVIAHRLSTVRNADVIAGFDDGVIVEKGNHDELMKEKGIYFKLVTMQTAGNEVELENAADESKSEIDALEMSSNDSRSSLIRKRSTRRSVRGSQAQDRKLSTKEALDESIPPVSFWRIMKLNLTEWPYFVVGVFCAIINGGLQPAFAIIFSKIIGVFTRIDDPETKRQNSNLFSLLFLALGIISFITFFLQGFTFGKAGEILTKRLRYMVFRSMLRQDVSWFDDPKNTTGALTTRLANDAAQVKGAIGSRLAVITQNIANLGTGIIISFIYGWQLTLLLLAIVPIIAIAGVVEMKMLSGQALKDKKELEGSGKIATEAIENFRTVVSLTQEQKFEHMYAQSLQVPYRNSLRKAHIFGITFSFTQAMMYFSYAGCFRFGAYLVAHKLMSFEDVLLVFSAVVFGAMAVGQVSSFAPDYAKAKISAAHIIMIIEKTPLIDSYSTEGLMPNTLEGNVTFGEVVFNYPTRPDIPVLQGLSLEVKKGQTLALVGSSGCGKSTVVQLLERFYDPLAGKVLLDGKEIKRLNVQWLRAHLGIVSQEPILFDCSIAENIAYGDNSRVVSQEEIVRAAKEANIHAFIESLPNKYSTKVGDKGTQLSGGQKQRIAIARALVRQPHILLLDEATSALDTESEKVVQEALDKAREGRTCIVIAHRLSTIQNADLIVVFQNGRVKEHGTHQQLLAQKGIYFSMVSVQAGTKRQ
Procedure, shortened: (§2)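 HEK293 cells stably transfected with ABCB1 or empty pcDNA3.1 vector, kept in G418. Seeded at 5000/well and grown 24 h, then given modulator at 10 μM for 1 h before serially diluted paclitaxel (up to 10 μM). MTT read at 570 nm after 72 h. Paclitaxel IC50 from four experiments in triplicate. Fold resistance = IC50 with modulator ÷ IC50 of paclitaxel alone in vector-control cells.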

CYP3A4 [2] = molecular target: T2, CYP3A4 (Homo sapiens, UniProt P08684); test: Inhibition of CYP3A4 (unknown origin) at 50 uM by fluorescence based-vivid CYP450 green screening kit based assay; type: ADME
T2 sequence (P08684 whole entry): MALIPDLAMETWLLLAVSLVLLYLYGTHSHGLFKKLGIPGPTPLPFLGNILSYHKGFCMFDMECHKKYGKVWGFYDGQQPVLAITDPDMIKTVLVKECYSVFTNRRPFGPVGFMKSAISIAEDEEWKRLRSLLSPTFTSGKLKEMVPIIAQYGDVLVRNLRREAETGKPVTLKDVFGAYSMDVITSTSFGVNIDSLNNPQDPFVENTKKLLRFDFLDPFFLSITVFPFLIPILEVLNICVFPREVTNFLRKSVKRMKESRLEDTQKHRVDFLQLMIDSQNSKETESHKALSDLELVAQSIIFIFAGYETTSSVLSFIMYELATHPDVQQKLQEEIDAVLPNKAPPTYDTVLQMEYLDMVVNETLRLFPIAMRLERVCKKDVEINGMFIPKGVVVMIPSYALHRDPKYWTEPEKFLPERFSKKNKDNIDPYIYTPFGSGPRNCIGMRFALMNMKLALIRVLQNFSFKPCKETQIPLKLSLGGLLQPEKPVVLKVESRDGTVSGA

[3] = Cytotoxicity in P-gp tranfected HEK293 cells assessed as cell survival at 10 uM after 72 hrs by MTT assay; type: ADME, cell-based; conditions: human, P-gp transfected HEK293 cells
Procedure, shortened: (§3)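 HEK293 cells stably transfected with empty pcDNA3.1 vector or ABCB1 vector, kept in DMEM with 10% FBS, 1% penicillin/streptomycin, and 2 mg/mL G418 at 37°C in 5% CO2. Cells were seeded at 5000/well, and after 24 h treated with test compound alone, diluted from 10 mM DMSO stocks into medium. After 72 h, viability was read by MTT (4 mg/mL, 4 h), with formazan dissolved in DMSO and absorbance read at 570 nm.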

[4] = molecular target: T1, ATP-dependent translocase ABCB1; test: Displacement of [125I]-IAAP from human P-gp expressed in high five insect cell membrane vesicles preincubated for 10 mins followed by photocrosslinking for 10 mins by exposing under UV light for 10 mins by SDS-PAGE based method
Procedure, shortened: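 Membrane vesicles from P-gp-expressing High Five insect cells (65–75 μg protein/100 μL) incubated with compound (0–5 or 0–10 μM) in 50 mM MES-Tris pH 6.8, 150 mM NaCl, 37 °C, 10 min; moved to 4 °C, 4–5 nM [125I]-IAAP added under subdued light; 366 nm UV 10 min; P-gp band incorporation quantified after SDS-PAGE, DMSO-only as 100%.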

P-gp (ABCB1) [5] = molecular target: T3, P-gp (ABCB1) (Homo sapiens, UniProt P08183); test: Inhibition of human P-gp expressed in high five insect cell membrane vesicles by measuring the vanadate-sensitive ATPase activity of P-gp at 2.5 uM preincubated for 5 mins in the presence of sodium orthovanadate measured after 20 mins by colorimetric method
T3 sequence (P08183 whole entry): as the sequence (P08183 whole entry) above

HEK293 = test: Potentiation of paclitaxel-induced cytotoxicity against parental HEK293-pcDNA 3.1 transfected cells assessed as fold reduction in paclitaxel IC50 at 10 uM pre-incubated for 1 hr before paclitaxel addition and measured after 72 hrs by MTT assay; type: functional, Homo sapiens; procedure, shortened: as §2
P-gp (ABCB1) [6] = molecular target: T3, P-gp (ABCB1); test: Inhibition of human P-gp expressed in high five insect cell membrane vesicles by measuring the vanadate-sensitive ATPase activity of P-gp at 0.5 uM preincubated for 5 mins in the presence of sodium orthovanadate measured after 20 mins by colorimetric method
[7] = Cytotoxicity in parental HEK293-pcDNA 3.1 transfected cells assessed as cell survival at 10 uM after 72 hrs by MTT assay; type: cell-based; conditions: human, parental HEK293 cells transfected with pcDNA 3.1; procedure, shortened: as §3
P-gp (ABCB1) [8] = molecular target: T3, P-gp (ABCB1); test: Activation of human P-gp expressed in high five insect cell membrane vesicles by measuring the vanadate-sensitive ATPase activity of P-gp at 2.5 uM preincubated for 5 mins in the presence of sodium orthovanadate measured after 20 mins by colorimetric method; conditions: read-out: Activity
P-gp (ABCB1) [9] = molecular target: T3, P-gp (ABCB1); test: Activation of human P-gp expressed in high five insect cell membrane vesicles by measuring the vanadate-sensitive ATPase activity of P-gp at 0.5 uM preincubated for 5 mins in the presence of sodium orthovanadate measured after 20 mins by colorimetric method; conditions: read-out: Activity
P-gp (ABCB1) [10] = molecular target: T3, P-gp (ABCB1); test: Activation of human P-gp expressed in high five insect cell membrane vesicles by measuring the vanadate-sensitive ATPase activity of P-gp at 0.05 uM preincubated for 5 mins in the presence of sodium orthovanadate measured after 20 mins by colorimetric method; conditions: read-out: Activity
CYP3A4 [11] = molecular target: T2, CYP3A4; test: as §1; type: ADME

Cytochrome P450 3A4, sequence (P08684 whole entry): as the sequence (P08684 whole entry) above

Compound	activity at 20 min, 2.5 µM (P-gp (ABCB1) [8]) [%]	activity at 20 min, 0.5 µM (P-gp (ABCB1) [9]) [%]	further results
COc1cc(C(=O)NC(Cc2ccccc2)c2nc(C(=O)NC3CCC(F)(F)CC3)cs2)cc(OC)c1OC (stereo unspecified)			inhibition (INH) (Cytochrome P450 3A4): Not Active; fold change (FC) [1]: 1.7; inhibition at 50 µM (CYP3A4 [2]): 32.9%; viability at 72 h, 10 µM [3]: > 80%; IC50 [4]: 760 nM; inhibition (INH) ([4]; human, 10 min): Dose-dependent effect; inhibition at 20 min, 2.5 µM (P-gp (ABCB1) [5]): 42.5%; fold change (FC) (HEK293): 0.5; inhibition at 20 min, 0.5 µM (P-gp (ABCB1) [6]): 39.6%; viability at 72 h, 10 µM [7]: > 80%
COc1cc(C(=O)N[C@H](c2nc(C(=O)NC3CCNCC3)cs2)C(C)C)cc(OC)c1OC	14.5	46.3	
CC(C)[C@H](NC(=O)C1CCC(F)(F)CC1)c1nc(C(=O)NC2CCC(F)(F)CC2)cs1		≤ 10	inhibition at 20 min, 2.5 µM (P-gp (ABCB1) [5]): 16.4%
COc1cc(C(=O)NC(Cc2ccc(O)cc2)c2nc(C(=O)NC3CCC(F)(F)CC3)cs2)cc(OC)c1OC (stereo unspecified)			inhibition at 20 min, 2.5 µM (P-gp (ABCB1) [5]): 23%; inhibition at 20 min, 0.5 µM (P-gp (ABCB1) [6]): 22.4%
CC(C)[C@H](N)c1nc(C(=O)NC2CCC(F)(F)CC2)cs1	≤ 10	≤ 10	
COc1cc(C(=O)N[C@H](c2nc(C(=O)NC3CCC3)cs2)C(C)C)cc(OC)c1OC	≤ 10	25.3	
COc1cc(C(=O)N2CCCC2c2nc(C(=O)NC3CCC(F)(F)CC3)cs2)cc(OC)c1OC (stereo unspecified)	21	≤ 10	
COc1cc(C(=O)N[C@H](c2nc(C(=O)NC3CCN(c4ncccn4)CC3)cs2)C(C)C)cc(OC)c1OC	83	17.1	
COc1cc(C(=O)N[C@H](c2nc(C(=S)NC3CCCCC3)cs2)C(C)C)cc(OC)c1OC	27	≤ 10	
COc1cc(C(=O)N[C@H](c2nc(C(=O)N[C@@H]3CCCc4ccccc43)cs2)C(C)C)cc(OC)c1OC	31.3	33.9	fold change (FC) [1]: 2.9; viability at 72 h, 10 µM [3]: > 80%; fold change (FC) (HEK293): 1.4; viability at 72 h, 10 µM [7]: > 80%
COc1cc(C(=O)N[C@H](c2nc(C(=O)NCCCC(F)(F)F)cs2)C(C)C)cc(OC)c1OC	77.3	17.1	
COc1cc(C(=O)N[C@H](c2nc(C(=O)NC3CC3)cs2)C(C)C)cc(OC)c1OC		≤ 10	activity at 20 min, 0.05 µM (P-gp (ABCB1) [10]): ≤ 10%
CC(C)[C@H](NC(=O)c1cccc(N)c1)c1nc(C(=O)Nc2ccccc2C(=O)c2ccccc2)cs1		308	inhibition at 25 µM (CYP3A4 [11]): 43.6%; fold change (FC) [1]: 17.9; inhibition at 50 µM (CYP3A4 [2]): 83.3%; viability at 72 h, 10 µM [3]: > 80%; activity at 20 min, 0.05 µM (P-gp (ABCB1) [10]): 376%; fold change (FC) (HEK293): 0.5; viability at 72 h, 10 µM [7]: > 80%

Further lines, with some results ahead:

activity at 20 min, 2.5 µM (P-gp (ABCB1) [8]) [%]	activity at 20 min, 0.5 µM (P-gp (ABCB1) [9]) [%]	Compound	further results
164	135	CC(C)[C@H](NC(=O)c1ccc(N=[N+]=[N-])cc1)c1nc(C(=O)Nc2ccccc2C(=O)c2ccccc2)cs1	
	112	COc1cc(C(=O)N[C@H](c2nc(C(=O)Nc3ccccc3Cc3ccccc3)cs2)C(C)C)cc(OC)c1OC	activity at 20 min, 0.05 µM (P-gp (ABCB1) [10]): 15%
123	108	COc1cc(C(=O)N[C@H](c2nc(C(=O)N[C@H]3CCCc4ccccc43)cs2)C(C)C)cc(OC)c1OC	
	52	COc1cc(C(=O)N[C@H](c2nc(C(=O)Nc3ccccc3NC(=O)c3ccccc3)cs2)C(C)C)cc(OC)c1OC	activity at 20 min, 0.05 µM (P-gp (ABCB1) [10]): ≤ 10%
176	57	COc1cc(C(=O)N[C@H](c2nc(C(=O)Nc3cc(F)c(F)c(F)c3)cs2)C(C)C)cc(OC)c1OC	
	142	COc1cc(C(=O)N[C@H](c2nc(C(=O)Nc3ccccc3C(=O)Nc3ccccc3)cs2)C(C)C)cc(OC)c1OC	activity at 20 min, 0.05 µM (P-gp (ABCB1) [10]): 21%
